For assay [1], the system named is Cricetinae gen. sp. Description: Total cultures(13) versus active (13) at 10e-8 M conc. in hamster tracheal organ culture assay (TOC). It is filed as functional, Trachea. Summed up:
(§1)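 Tracheas from Syrian golden hamsters kept on a vitamin A deficient diet from birth to 30–32 days old. Cultured serum-free (CMRL 1066 with insulin, hydrocortisone, glutamine, antibiotics), one explant per dish, 50% O2/45% N2/5% CO2, 36 °C, rocked. 3 days without retinoid, then 7 days with retinoid, medium renewed three times. Histology on day 10. Active means keratin/keratohyaline granules absent. Usually duplicate, 6–7 tracheas per concentration.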

For assay [2], the system named is Cricetinae gen. sp. Description: Total cultures(14) versus active (10) at 10e-9 M conc. in hamster tracheal organ culture assay (TOC). The format is functional, Trachea. The gist of the method: as §1
The subject of assay [3] is Cricetinae gen. sp. The assay can be described thus: Total cultures(14) versus active (6) at 10e-10 M conc. in hamster tracheal organ culture assay (TOC). The format is functional, Trachea. Summed up:
as §1

Assay [4] concerns Cricetinae gen. sp. The assay can be described thus: ED50 of retinoid required to effect reversal of keratinization. The format is functional. Summed up:
as §1

Assay [5] concerns Cricetinae gen. sp. Description: Relative potency with respect to retinoic acid in hamster tracheal organ culture assay (TOC). It is filed as functional, Cricetulus griseus, Trachea.
For assay [6], the target named is T1, Ornithine decarboxylase (Mus musculus) (UniProt P00860).
T1 sequence (whole entry): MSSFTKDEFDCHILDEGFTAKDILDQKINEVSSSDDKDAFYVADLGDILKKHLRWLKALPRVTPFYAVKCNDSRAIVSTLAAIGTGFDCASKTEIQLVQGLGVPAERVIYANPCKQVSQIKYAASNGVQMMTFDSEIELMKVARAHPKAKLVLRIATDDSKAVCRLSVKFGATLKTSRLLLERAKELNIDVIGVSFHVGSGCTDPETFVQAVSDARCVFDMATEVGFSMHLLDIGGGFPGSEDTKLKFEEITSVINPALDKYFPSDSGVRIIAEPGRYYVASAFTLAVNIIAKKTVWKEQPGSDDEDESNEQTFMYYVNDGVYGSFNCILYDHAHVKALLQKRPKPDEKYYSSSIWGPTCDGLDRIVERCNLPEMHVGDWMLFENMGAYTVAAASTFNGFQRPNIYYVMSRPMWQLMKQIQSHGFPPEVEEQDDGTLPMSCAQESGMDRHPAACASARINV
The assay can be described thus: Percent inhibition of the induction of ornithine decarboxylase at 1.7 nmol in mouse dorsal epidermis (ODC assay). The format is functional.

Assay [7] concerns the target T1, Ornithine decarboxylase (Mus musculus). Description: Percent inhibition of the induction of ornithine decarboxylase at 17 nmol dose in mouse dorsal epidermis (ODC assay). It is filed as functional.
The subject of assay [8] is Cricetinae gen. sp. The assay can be described thus: Total cultures(11) versus active (5) at 10e-8 M conc. in hamster tracheal organ culture assay (TOC). It is filed as functional, Trachea. Summed up:
as §1

Assay [9] concerns Cricetinae gen. sp. The assay can be described thus: Total cultures(13) versus active (5) at 10e-9 M conc. in hamster tracheal organ culture assay (TOC). The format is functional, Trachea. The gist of the method: as §1
Assay [10] relates to Cricetinae gen. sp. The assay can be described thus: Total cultures (13) versus active (4) at 10e-10 M conc. in hamster tracheal organ culture assay (TOC). It is filed as functional, Trachea. Summed up: as §1
In assay [11] the test system is Cricetinae gen. sp. The assay can be described thus: Total cultures(12) versus active (10) at 10e-9 M conc. in hamster tracheal organ culture assay (TOC). The format is functional, Trachea. The gist of the method:
as §1

Assay [12] concerns Cricetinae gen. sp. The assay can be described thus: Total cultures(6) versus active (2) at 10e-11 M conc. in hamster tracheal organ culture assay (TOC). It is filed as functional, Trachea. Summed up:
as §1

Assay [13] concerns Cricetinae gen. sp. Description: Total cultures(7) versus active (7) at 10e-8 M conc. in hamster tracheal organ culture assay (TOC). It is filed as functional, Trachea. Summed up:
as §1

Assay [14] deals with Cricetinae gen. sp. Description: Total cultures(13) versus active (8) at 10e-10 M conc. in hamster tracheal organ culture assay (TOC). The format is functional, Trachea. The gist of the method:
as §1

The test system of assay [15] is Cricetinae gen. sp. The assay can be described thus: Total cultures(6) versus active (1) at 10e-11 M conc. in hamster tracheal organ culture assay (TOC). It is filed as functional, Trachea. Summed up: as §1
The test system of assay [16] is Cricetinae gen. sp. Description: Total cultures(6) versus active (3) at 10e-10 M conc. in hamster tracheal organ culture assay (TOC). It is filed as functional, Trachea. The gist of the method:
as §1

The subject of assay [17] is Cricetinae gen. sp. The assay can be described thus: Total cultures(6) versus active (5) at 10e-9 M conc. in hamster tracheal organ culture assay (TOC). It is filed as functional, Trachea. Summed up: as §1
In assay [18] the test system is Cricetinae gen. sp. The assay can be described thus: Total cultures(12) versus active(13) at 10e-9 M conc. in hamster tracheal organ culture assay (TOC). The format is functional, Trachea. The gist of the method: as §1
Assay [19] has as its system Cricetinae gen. sp. The assay can be described thus: Total cultures(13) versus active(13) at 10e-8 M conc. in hamster tracheal organ culture assay (TOC). It is filed as functional, Trachea. The gist of the method:
as §1

In assay [20] the test system is Cricetinae gen. sp. The assay can be described thus: Total cultures(5) versus active(13) at 10e-10 M conc. in hamster tracheal organ culture assay (TOC). It is filed as functional, Trachea. The gist of the method: as §1
Assay [21] concerns Cricetinae gen. sp. The assay can be described thus: Total cultures(0) versus active(7) at 10e-11 M conc. in hamster tracheal organ culture assay (TOC). The format is functional, Trachea. The gist of the method: as §1
The test system of assay [22] is Cricetinae gen. sp. The assay can be described thus: Total cultures(13) versus active(13) at 10e-9 M conc. in hamster tracheal organ culture assay (TOC). It is filed as functional, Trachea. The gist of the method: as §1
In assay [23] the test system is Cricetinae gen. sp. Description: Total cultures(4) versus active(13) at 10e-10 M conc. in hamster tracheal organ culture assay (TOC). The format is functional, Trachea. The gist of the method:
as §1

The subject of assay [24] is Cricetinae gen. sp. The assay can be described thus: Total cultures(6) versus active(6) at 10e-8 M conc. in hamster tracheal organ culture assay (TOC). The format is functional, Trachea. Summed up: as §1
Assay [25] deals with Cricetinae gen. sp. Description: Total cultures(10) versus active (12)at 10e-9 M conc. in hamster tracheal organ culture assay (TOC). The format is functional, Trachea. The gist of the method:
as §1

In assay [26] the test system is Cricetinae gen. sp. The assay can be described thus: Total cultures(11) versus active(12)at 10e-8 M conc. in hamster tracheal organ culture assay (TOC). The format is functional, Trachea. The gist of the method: as §1
The subject of assay [27] is Cricetinae gen. sp. Description: Total cultures(6) versus active(13) at 10e-10 M conc. in hamster tracheal organ culture assay (TOC). It is filed as functional, Trachea. The gist of the method: as §1
Assay [28] has as its target T1, Ornithine decarboxylase (Mus musculus). The assay can be described thus: Percent inhibition of the induction of ornithine decarboxylase at 170 nmol in mouse dorsal epidermis (ODC assay). The format is functional.

This note sets out measurements from ChEMBL document CHEMBL1122284, “Aromatic retinoic acid analogues. 2. Synthesis and pharmacological activity” (1983).

On to `CCOC(=O)c1ccc(/C=C(C)/C=C/C2=C(C)CCCC2(C)C)s1`, for which the Active/total cultures is on record as 100% with Cricetinae gen. sp. [1], 71% in the assay on Cricetinae gen. sp. [2] and 43% in the assay with Cricetinae gen. sp. [3]. In addition, in the assay on Cricetinae gen. sp. [4], the ED50 came to 0.02 nM. Also, the Relative activity in the assay on Cricetinae gen. sp. [5] came to 3. The inhibition of control came to 67% in assay [6] and 77% in [7].
With `CC1=C(/C=C/C(C)=C/c2ccc(C(=O)O)o2)C(C)(C)CCC1`, the Active/total cultures was 45% in the assay with Cricetinae gen. sp. [8], 38% in the assay with Cricetinae gen. sp. [9] and 31% with Cricetinae gen. sp. [10]. Further, the ED50 in the assay with Cricetinae gen. sp. [4] is 0.02 nM. The Relative activity in the assay on Cricetinae gen. sp. [5] is reported as <<0.1. Moreover, the inhibition of control was 7% in assay [6] and 5% in [7].
For `CCOC(=O)c1ccc(/C=C(C)/C=C/C2=C(C)CCCC2(C)C)c(OC)c1`, the Active/total cultures is given as 83% in the assay on Cricetinae gen. sp. [11], 33% with Cricetinae gen. sp. [12], 100% in the assay with Cricetinae gen. sp. [13] and 62% in the assay on Cricetinae gen. sp. [14]. Further, the ED50 with Cricetinae gen. sp. [4] was determined as 0.006 nM. The same compound returned a Relative activity in the assay on Cricetinae gen. sp. [5] of 5. For the same compound, the inhibition of control in [6] turned out to be 21%; in assay [7], 39%.
With `COc1cc(C(=O)O)ccc1/C=C(C)/C=C/C1=C(C)CCCC1(C)C`, the Active/total cultures stood at 17% with Cricetinae gen. sp. [15], 50% in the assay with Cricetinae gen. sp. [16] and 83% in the assay on Cricetinae gen. sp. [17]. Also, in the assay with Cricetinae gen. sp. [4], the ED50 came to 0.01 nM. The compound also had a Relative activity in the assay on Cricetinae gen. sp. [5] of 3. The inhibition of control in assay [6] stood at 9%; in assay [7], 37%.
With `CC1=C(/C=C/C(C)=C(\F)c2ccc(C(=O)O)cc2)C(C)(C)CCC1`, the Active/total cultures with Cricetinae gen. sp. [18] was 92%; in the assay on Cricetinae gen. sp. [19], 100%; in the assay with Cricetinae gen. sp. [20], 38%. Besides, in the assay on Cricetinae gen. sp. [4], the ED50 is 0.02 nM. Besides, in the assay with Cricetinae gen. sp. [5], the Relative activity stood at 3. Also, the inhibition of control in assay [6] amounted to 70%; in assay [7], 80%.
On to `CCOC(=O)c1ccc(/C=C(C)/C=C/C2=C(C)CCCC2(C)C)cc1`, for which the Active/total cultures in the assay with Cricetinae gen. sp. [21] is 0%; in the assay with Cricetinae gen. sp. [22], 100%; in the assay with Cricetinae gen. sp. [23], 31%; with Cricetinae gen. sp. [24] it was 100%. Moreover, in the assay on Cricetinae gen. sp. [4], the ED50 is 0.006 nM. The compound further registered a Relative activity with Cricetinae gen. sp. [5] of 1. In assay [7], this compound had an inhibition of control of 80%.
Consider `CCOC(=O)c1ccc(/C(F)=C(C)/C=C/C2=C(C)CCCC2(C)C)cc1`, for which the Active/total cultures worked out at 83% in the assay on Cricetinae gen. sp. [25], 92% with Cricetinae gen. sp. [26] and 46% in the assay with Cricetinae gen. sp. [27]. Moreover, the ED50 in the assay with Cricetinae gen. sp. [4] came out at 0.02 nM. In the assay on Cricetinae gen. sp. [5], this compound came in with a Relative activity of 2. Also, the inhibition of control was found to be 56% in assay [6] and 82% in assay [7].
In the case of `CC1=C(/C=C/C(C)=C/c2ccc(C(=O)O)cc2)C(C)(C)CCC1`, the Relative activity with Cricetinae gen. sp. [5] came out at 2. In addition, the results for the inhibition of control in assay [6], in [28] and in assay [7] were 62%, 87% and 69%, respectively.
